Experimental data gathered from unrelated publications.
Lines come from different studies, so protocols differ.
blaNDM-1: Metallo-beta-lactamase type 2 (blaNDM-1, Klebsiella pneumoniae, UniProt C7C422)
HTR2B: 5-hydroxytryptamine receptor 2B (HTR2B, Homo sapiens, UniProt P41595)
HLA class I histocompatibility antigen, B alpha chain: HLA class I histocompatibility antigen, B alpha chain (Homo sapiens, UniProt P01889)
dxs: 1-deoxy-D-xylulose-5-phosphate synthase (dxs, Deinococcus radiodurans, UniProt Q9RUB5)
HTR2C: 5-hydroxytryptamine receptor 2C (HTR2C, Homo sapiens, UniProt P28335)

O=C(Cc1ccccc1)N[C@H](C(=O)O)[C@@H]1N=C(C(=O)O)C(CSC(C(=O)O)c2ccccc2)CS1 (stereo partly drawn)  IC50 (blaNDM-1; enzyme activity, inhibitor, absorbance): > 100 µM
CC(=O)c1cc(O)c2ccccc2c1O  IC50 (mRNA cap guanine-N(7) methyltransferase (RNMT, Homo sapiens, UniProt O43148); enzyme activity, inhibitor): 63.3 µM
C[C@H](N)[C@H](O)c1cccc(O)c1  IC50 (HTR2B; ligand displacement, radioligand): 7.38 µM
CC(C)[C@H](NC(=O)[C@@H](NC(=O)[C@H](CCC(=O)O)NC(=O)[C@@H](NC(=O)[C@H](Cc1ccccc1)NC(=O)[C@H](C)NC(=O)[C@H](CO)NC(=O)[C@@H](NC(=O)[C@@H](N)CO)[C@@H](C)O)C(C)C)[C@@H](C)O)C(=O)O  IC50 (HLA class I histocompatibility antigen, B alpha chain; ligand displacement, radioligand): 8.86 µM
CSCC[C@H](NC(=O)[C@H](C)NC(=O)[C@H](CC(C)C)NC(=O)[C@H](C)NC(=O)[C@H](Cc1c[nH]c2ccccc12)NC(=O)[C@H](C)NC(=O)[C@@H](NC(=O)[C@@H]1CCCN1C(=O)[C@H](CO)NC(=O)[C@H](CO)NC(=O)[C@@H](N)CO)C(C)C)C(=O)N[C@@H](CCCNC(=N)N)C(=O)O  IC50 (dxs; enzyme activity, inhibitor, absorbance): 9.5 µM
COc1nn([C@@H](C)c2ccc(CC(C)C)cc2)c(=O)o1  IC50 (Fatty-acid amide hydrolase 1 (FAAH, Homo sapiens, UniProt O00519); enzyme activity, inhibitor; cell membranes): 0.011 µM
Ic1ccccc1CN[C@@H]1C2CCN(CC2)[C@@H]1C(c1ccccc1)c1ccccc1 (racemic)  IC50 (Substance-P receptor (TACR1, Homo sapiens, UniProt P25103); ligand displacement, radioligand): 0.00262 µM
COc1cc(CC(C)N)c(OC)cc1I (racemic)  IC50 (HTR2B; ligand displacement, radioligand): 0.0031 µM
OCCN(CCO)c1nc(N2CCCCC2)c2nc(N(CCO)CCO)nc(N3CCCCC3)c2n1  IC50 (blaNDM-1; enzyme activity, inhibitor): > 10 µM
CN1CCN(CC/C=C2/c3ccccc3Sc3ccc(S(=O)(=O)N(C)C)cc32)CC1  IC50 (HTR2C; ligand displacement, radioligand): 2.8 µM
CC(C)[C@H](NC(=O)[C@@H](NC(=O)[C@H](CCCNC(=N)N)NC(=O)[C@H](C)NC(=O)[C@H](C)NC(=O)[C@H](CCC(=O)O)NC(=O)[C@H](CO)NC(=O)[C@H](C)NC(=O)[C@@H](N)Cc1ccccc1)C(C)C)C(=O)O  IC50 (HLA class I histocompatibility antigen, B alpha chain; ligand displacement, radioligand): 8.55 µM
CN(Cc1ccccc1)C(=O)Oc1nsnc1N1CCCCC1  IC50 (Monoglyceride lipase (MGLL, Homo sapiens, UniProt Q99685); enzyme activity, inhibitor): 5.6 µM
CCCCCNC(=N)N/N=C/c1c[nH]c2ccc(OC)cc12  IC50 (HTR2C; ligand displacement, radioligand): 0.197 µM
O=C(O)c1cccc(C(=O)O)n1  IC50 (blaNDM-1; enzyme activity, inhibitor, fluorescence): 4.26 µM
CC[C@H](C)[C@H](NC(=O)[C@@H](NC(=O)[C@@H](NC(=O)[C@H](CC(N)=O)NC(=O)[C@@H](NC(=O)[C@H](CO)NC(=O)[C@H](CC(N)=O)NC(=O)[C@H](CC(C)C)NC(=O)[C@@H](N)Cc1ccc(O)cc1)[C@@H](C)O)C(C)C)[C@@H](C)O)C(=O)O  IC50 (HLA class I histocompatibility antigen, B alpha chain; ligand displacement, radioligand): 7.93 µM
CSCC[C@H](NC(=O)[C@H](CCC(N)=O)NC(=O)[C@H](C)NC(=O)[C@H](CO)NC(=O)[C@@H](N)CO)C(=O)N[C@@H](CC(N)=O)C(=O)N[C@@H](CC(C)C)C(=O)N[C@@H](CC(N)=O)C(=O)N[C@H](C(=O)N[C@@H](Cc1ccccc1)C(=O)N[C@@H](CC(C)C)C(=O)N[C@@H](CC(N)=O)C(=O)O)[C@@H](C)O  IC50 (dxs; enzyme activity, inhibitor, absorbance; pH 7.6, with preincubation): 49 µM
CC(C)[C@H](NC(=O)[C@@H](NC(=O)[C@@H](NC(=O)[C@@H](NC(=O)[C@@H](NC(=O)[C@H](Cc1ccccc1)NC(=O)[C@H](CCC(=O)O)NC(=O)[C@@H](N)CC(=O)O)C(C)C)C(C)C)C(C)C)[C@@H](C)O)C(=O)O  IC50 (HLA class I histocompatibility antigen, B alpha chain; ligand displacement, radioligand): 52.8 µM
OCC(S)CS (stereo not drawn)  IC50 (blaNDM-1; enzyme activity, inhibitor, fluorescence): 4.21 µM
CSCC[C@H](NC(=O)[C@H](Cc1c[nH]c2ccccc12)NC(=O)CNC(=O)[C@H](Cc1ccc(O)cc1)NC(=O)[C@H](C)NC(=O)[C@@H](CCC(=O)O)NC(=O)CN1CCN(CC(=O)O)CCN(CC(=O)O)CCN(CC(=O)O)CC1)C(=O)N[C@@H](CC(=O)O)C(=O)N(C)[C@@H](Cc1ccccc1)C(N)=O  IC50 (Gastrin/cholecystokinin type B receptor (CCKBR, Homo sapiens, UniProt P32239); ligand displacement, radioligand): 0.0404 µM
CCN(CC)C(=O)N[C@@H]1C[C@@H]2c3cccc4[nH]cc(c34)C[C@H]2N(C)C1  IC50 (blaNDM-1; enzyme activity, inhibitor): > 30 µM
c1ccc(CN(CCN(Cc2ccccn2)Cc2ccccn2)Cc2ccccn2)nc1  IC50 (blaNDM-1; enzyme activity, inhibitor, fluorescence): 0.644 µM
